HKDC1 act: HKDC1 hexokinase activators, primary screen, biochemical, fluorescence, uHTS | Q2TB90 | recombinant HKDC1, G6PDH/diaphorase resazurin fluorescence; active compounds read low | activity change, negative = activation, % at 20 µM | actives 0.056% (n = 340,000) | AID 493187, 2011;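 active means activation of 40% or more at 20 µM, a change of -40% or lower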
Target sequence (Q2TB90 whole entry, looked up): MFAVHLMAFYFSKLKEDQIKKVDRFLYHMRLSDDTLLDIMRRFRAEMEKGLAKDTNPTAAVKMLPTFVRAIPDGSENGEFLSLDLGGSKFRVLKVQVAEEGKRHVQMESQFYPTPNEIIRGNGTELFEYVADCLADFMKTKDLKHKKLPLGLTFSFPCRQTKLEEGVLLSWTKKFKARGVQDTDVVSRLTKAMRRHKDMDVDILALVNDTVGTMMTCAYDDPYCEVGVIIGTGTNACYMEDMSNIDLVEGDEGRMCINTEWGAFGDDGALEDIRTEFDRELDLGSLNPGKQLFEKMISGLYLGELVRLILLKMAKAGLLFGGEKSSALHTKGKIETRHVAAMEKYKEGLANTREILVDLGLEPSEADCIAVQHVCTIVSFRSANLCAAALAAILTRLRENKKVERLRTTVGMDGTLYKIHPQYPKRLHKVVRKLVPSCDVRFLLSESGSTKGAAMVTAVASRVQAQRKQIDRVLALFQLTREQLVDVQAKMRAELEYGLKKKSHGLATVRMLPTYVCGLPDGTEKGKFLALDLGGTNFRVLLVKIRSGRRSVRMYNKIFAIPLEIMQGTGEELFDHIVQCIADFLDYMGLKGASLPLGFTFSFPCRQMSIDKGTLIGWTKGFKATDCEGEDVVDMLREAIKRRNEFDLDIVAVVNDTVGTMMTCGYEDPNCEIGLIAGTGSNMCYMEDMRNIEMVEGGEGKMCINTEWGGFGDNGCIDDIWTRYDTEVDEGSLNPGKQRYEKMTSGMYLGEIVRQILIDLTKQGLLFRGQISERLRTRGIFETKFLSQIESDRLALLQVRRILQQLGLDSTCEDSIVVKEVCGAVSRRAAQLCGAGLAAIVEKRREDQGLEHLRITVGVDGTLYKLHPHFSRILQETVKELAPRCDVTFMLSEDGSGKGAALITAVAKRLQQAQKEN
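Dosing: single compound dose of 20 µM, 1% DMSO final / Test system: in-house human HKDC1 enzyme, G6PDH and diaphorase coupling enzymes / Quantity: 5 µg/mL HKDC1 final / Incubation: enzyme reaction 90 min, room temperature, in dark / Buffer or medium: pH 8.0 Tris with MgCl2 / Detection: coupled resazurin-to-resorufin fluorescence, Ex 525/Em 613 nm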
The depositor's hits bear a star. The list is a sample of the results.

SMILES	HKDC1 act
O=C(NNC(=O)c1cccnc1)NC1CCCCC1	-60*
COc1ccc(NC(=O)CSc2ccc(-c3ccco3)nn2)cc1OC	43
Cc1cc(C)n2cc(CSc3nnc(-c4ccccc4)c(-c4ccccc4)n3)nc2n1	38
O=C(/C=C/c1cccc([N+](=O)[O-])c1)c1ccc([N+](=O)[O-])o1	55
CCN(CC)c1ccc2c(c1)oc(=O)c1c(Cl)cc(=O)oc12	49
NC(=O)[C@H]1CC2(CC(c3cccc(NC(=O)[C@H]4CCC(=O)N4)c3)=NO2)CN1C(=O)c1ccccc1 (some centres undefined)	39
Cc1ccccc1S(=O)(=O)c1c(C)cc(C)n(CC(C)C)c1=O	71
CCN(CC)c1ccc(NC(=O)c2ccccc2Br)cc1S(=O)(=O)Nc1ccccc1OC	-43*
C=CCn1nc([N+](=O)[O-])nc1Sc1cccc2cccnc12	-47*
Cc1cc2nnc(SCC(=O)Nc3cc(S(=O)(=O)N4CCOCC4)ccc3Cl)n2c2ccccc12	48
CCCC[n+]1c2ccccc2cc2ccccc21	42
Cc1nn(-c2ccccc2)c(Cl)c1CN(C(=O)CCl)c1ccc(Cl)cc1	38
CC(C)Nc1nnc(SCC(=O)Nc2ccc3c(c2)C(=O)c2ccccc2C3=O)s1	43
O=C(CSc1n[nH]c(=O)[nH]c1=O)Nc1ccc2c(c1)C(=O)c1ccccc1C2=O	52
CCN=C1NN=C(c2ccc(C)cc2)CS1	-64*
Cc1nc(COC(=O)c2cc(O)c3ccccc3c2O)cs1	60
Cc1ccc(S(=O)(=O)Nc2ccc(O)c3ccccc23)c(C)c1	52
CC(C)c1nc2oc3c(NCC4CCCO4)ncnc3c2c2c1COC(C)(C)C2 (centres undefined)	40
COc1ccc(NC(=O)Cc2c[nH]c3ccccc23)cc1S(=O)(=O)N1CCCCC1	49
Cc1ccc(N=Nc2ccc(O)c3ncccc23)cc1C	-43*
COc1cc(/C=C2\SC(=S)N(c3cccnc3)C2=O)ccc1O	38
COc1cccc2c1C(=O)C=C(C)C2=O	-43*
CC(C)c1ccc(S(=O)(=O)/N=C2/C=C(Sc3ncn[nH]3)C(=O)c3ccccc32)cc1	64
Nc1ccc(S(=O)(=O)c2cc(O)c3ccccc3c2O)cc1	55
CCCC(=O)NC1=C(Cl)C(=O)c2ccccc2C1=O	60
SMILES	HKDC1 act
COc1cc(OC)cc(C(=O)NC(=S)NNC(=O)c2cnccn2)c1	-42*
COc1cc(NC(=O)c2cnc(N)s2)cc(C(=O)Nc2cccc(C(F)(F)F)c2)c1	59
CN(C)Cc1cc(O)c(CN(C)C)cc1O	47
COc1ccc(N(CCCN2C(=O)c3cccc4cccc(c34)C2=O)C(=O)c2cccnc2)cc1	36
Cc1ccccc1Nc1nc(N)nc(CSc2nnc3sc4ccccc4n23)n1	36
CCC(C)C(N)C1=NC(C(=O)N[C@@H](CC(C)C)C(=O)N[C@H](CCC(=O)[O-])C(=O)N[C@H](C(=O)N[C@H]2CCCCNC(=O)[C@H](CC(N)=O)NC(=O)[C@@H](CC(=O)[O-])NC(=O)[C@H](Cc3cnc[nH]3)NC(=O)[C@@H](Cc3ccccc3)NC(=O)[C@H]([C@@H](C)CC)NC(=O)[C@@H](CCCN)NC2=O)[C@@H](C)CC)CS1.[Zn+2] (some centres undefined)	92
CC(=NNC(=S)SCc1ccccc1)c1ccccn1	-47*
CC[n+]1c(/C=C2\Sc3ccccc3N2C)ccc2cccc(C)c21	-40*
O=C1C=C(Nc2ccccc2C(=O)O)c2ccccc2C1=O	46
Cc1onc(-c2ccccc2)c1C(=O)NNC(=S)NC(=O)/C=C/c1cccs1	-57*
S=C(NCc1ccccn1)NN=Cc1ccccn1	-44*
CCN(CC)S(=O)(=O)c1cccc(C(=O)N/N=C(\C)c2ccc(O)cc2O)c1	-43*
COc1cc(N(C)C)ccc1C=c1c2ccccc2n2c1cc(-c1ccccc1)[n+]2C	41
COc1ccc2[nH]c3c4c(ccc3c2c1)C(=O)C=CC4=O	51
NC1=C(Cl)C(=O)c2ccc(S(N)(=O)=O)cc2C1=O	-134*
Cc1ccccc1C(=O)Nc1ccc2c(C#N)c3nc4ccccc4nc3n2c1	37
CC(C)(C)c1c(Cl)c(O)c(-c2ccccc2)c(=O)n1-c1ccccc1	36
O=C(O)c1ccc2ncsc2c1	41
CC(=O)N1c2ccc(Cl)cc2C2C=CCC2C1c1cccc2ccccc12 (centres undefined)	42
O=C(Nc1ccc(N2CCCC2)cc1)c1cccc(-c2cc3ccccc3oc2=O)c1	-40*
CCc1ccc(S(=O)(=O)/N=C2\C=C(Nc3ccc(C(=O)O)cc3)C(=O)c3ccccc32)cc1	54
COC(=O)c1ccc2c(c1)C(C)(C)C(/C=C/c1ccccc1O)=[N+]2C	38
Cc1ccc2c(c1C)NC(C(=O)O)C1CC=CC21 (centres undefined)	38
O=C(CN1C(=O)/C(=C2/SC(=S)N(CCS(=O)(=O)O)C2=O)c2ccccc21)Nc1cccc(C(F)(F)F)c1	36

High-throughput results: PubChem BioAssay, Sanford-Burnham Center for Chemical Genomics
